Most compounds without a hit are left out; they make up all but 1.9% or so of the library.
TbMetRS inhib: blocks T. brucei methionyl-tRNA synthetase activity; purified T. brucei MetRS, ATP depletion, Kinase-Glo luminescence; inhibition, % at 11.9 µM; 0.4% of 360,000 active; AID 624268;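 active means inhibition above a per-plate cutoff of the control wells' mean inhibition plus 3 SD, cut at about 5.5% in these data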;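 further: 0% = DMSO wells median and 100% = median of wells with control inhibitor compound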
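assay system = parasite MetRS enzyme | timing = 15 min preincubation, 2 h reaction, all 25 °C | evaluation = percent inhibition relative to median high and low control wells | medium = HEPES buffer containing pyrophosphatase, BSA, spermine, DTT | compound = single dose, 11.9 µM final nominal, 0.9% final DMSO | detection = Kinase-Glo luminescence, ATP depletion format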
sPLA2-III inh: Inhibits HGIII-sPLA2 liposome hydrolysis, primary screen | Q9NZ20 | QFRET BODIPY PC-A2 liposome hydrolysis, fluorescence | inhibition, % at 12.2 µM | 0.56% of 370,000 active | AID 743126;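 active means inhibition above mean plus 3 SD of compounds lying within the high and low control bounds, cut at about 19% in these data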;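 further: 0% = median of test compound wells and 100% = no enzyme DMSO wells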
PLC-beta3 inh: blocks human PLC-beta3 enzyme activity; Purified PLC-beta3, fluorogenic substrate, fluorescence; inhibition, % at 12.2 µM; 0.18% of 370,000 active; AID 720704; in the data active means inhibition above about 11%;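 further: 0% = median of compound wells on plate and 100% = full blocker control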
PLCg1 inh: PLC-gamma1 (human) inhibition, primary screen; purified PLC-gamma1, fluorogenic substrate, fluorescence; inhibition, % at 12.2 µM; 0.84% of 370,000 active; in the data active means inhibition above about 9.5%
hGIII sPLA2 conf: human GIII-sPLA2 inhibition, confirmation | shares compounds with sPLA2-III inh | recombinant hGIII-sPLA2, BODIPY PC-A2 QFRET fluorescence | inhibition, % at 12.2 µM | 34% of 2,000 active | AID 743280;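 active means mean inhibition across triplicates above the hit cutoff set in the earlier primary screen, cut at about 19% in these data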;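 further: 0% = enzyme with DMSO and 100% = DMSO wells lacking enzyme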
BODIPY interf: 535nm fluorescence interference, HGIII-sPLA2 counter-screen | 8.5% of 2,000 active | BODIPY FL product fluorescence interference, QFRET | shares compounds with sPLA2-III inh | inhibition, % at 12.2 µM | AID 743282;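 active means average inhibition above the solvent-only control mean plus 3 SD, cut at about 6% in these data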;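 further: 0% = DMSO with substrate plus product and 100% = DMSO with substrate alone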
535nm interf DR: interferes with 535nm fluorescence in dose response counter-screen; BODIPY FL product fluorescence interference, cell-free; AID 743455; 240 tested, under 10 active; shares compounds with sPLA2-III inh; IC50, µM;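 active means IC50 at or below 10 µM; inactive means IC50 above 10 µM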
* hit, by the source's call; i = inactive; . = not tested or not shown.

SMILES	TbMetRS inhib	sPLA2-III inh	PLC-beta3 inh	PLCg1 inh	hGIII sPLA2 conf	BODIPY interf	others
Cc1ccccc1Cn1cc(CN2[C@@H](Cc3ccccc3)COc3cc(Br)ccc3S2(=O)=O)nn1	.	7	-3	0	.	.
Cc1ccc(S(=O)(=O)NC(=O)ON=Cc2ccc3c(c2)OCO3)cc1	.	-2	2	-1	.	.
Cc1ccc(C)c(OCc2n[nH]c(=S)o2)c1	1	24*	-9	-1	18	1
O=C(CNS(=O)(=O)c1ccccc1)OCC(=O)c1ccc([N+](=O)[O-])cc1	-1	25*	-1	2	6	-2
O=C1c2c(O)cccc2C(C2OC(CO)[C@@H](O)[C@H](O)[C@H]2O)c2cc(CO)cc(O)c21 (stereo not given in full)	0	-5	-11	-5	.	.
CC(C)CCNC(=O)[C@H]1COC(O)([C@H](Cc2ccccc2)NC(=O)[C@@H](NC(=O)OCc2ccccc2)C(C)C)CN1C (stereo not given in full)	.	3	-2	-1	.	.
Cc1onc(-c2ccccc2)c1C(=O)N/N=C/c1cccc(O)c1	0	-7	0	1	.	.
Cc1ccccc1Cn1cc(COC(=O)NCCc2c[nH]c3ccccc23)nn1	.	-77	3	0	.	.
CC1(C)CC(N=C2C([N+](=O)[O-])=CC=C3C2=NC2(CCCCC2)N3O)CC(C)(C)N1	0	-10	-4	-10	.	.
CC(C)(C)Nc1nc(Cl)nc(NC(C)(C)C)n1	0	23*	0	7	10	-10
COc1ccccc1C(=O)N1CCN(C(=O)[C@H]2O[C@@H](n3cnc(C(N)=O)n3)[C@H](O)[C@@H]2O)CC1	.	9	3	1	.	.
COC(=O)[C@@]12CCCCC3=C1N(CCC3)C(=O)[C@H]2CC(=O)N1CCN(C(=O)c2ccco2)CC1	.	7	1	-2	.	.
FC(F)(F)c1cc(-c2ccccc2)nc(N2CCCCCC2)n1	0	20*	6	3	5	-5
CCOc1cccc(C=NNc2nc(=O)cc(C(=O)OC)s2)c1O	.	-17	-10	-8	.	.
S=c1[nH]nc(-c2ccccn2)n1/N=C/c1cccc2ccccc12	-1	21*	-2	3	27*	5
Cc1noc(C)c1S(=O)(=O)Nc1ccc2c(c1)C(=O)N([C@H](C)CO)C[C@H](C)[C@@H](CN(C)C(=O)NC(C)C)O2	-3	8	0	2	.	.
COC(=O)c1ccc(-c2cccc(CN3CCN(c4ncc(Cc5ccccc5)cn4)CC3)c2)cc1	.	6	1	3	.	.
CNC(=S)NNC(=O)COc1ccc(C)c(C)c1	0	28*	-4	-1	26*	-1
COc1ccc(C2CC(c3cccc(Cl)c3)n3nc(N)nc3N2)cc1 (stereo not given)	0	3	-167	-128	.	.
O=C(Cc1cccs1)NNC(=S)NCc1ccc(Cl)cc1	0	19*	0	1	45*	0	535nm interf DR=>122
CCOc1ccc(C(=O)NC(=S)Nc2ncccc2C)cc1[N+](=O)[O-]	0	20*	1	3	10	-8
C[n+]1cc2c3c(ccc2c2ccc4cc5c(cc4c21)OCO5)OCO3	.	48*	-49	-37	46*	-3	535nm interf DR=>122
Cc1ccc(C)c(NC(=S)NNC(=O)c2csc(C)c2C)c1	0	21*	7	8	38*	1	535nm interf DR=>122
S=C1NC2(CCCCC2)Cc2ccccc21	0	21*	2	3	14	-2
COc1ccc(OC)c(NC(=O)C(CC(=O)O)Cc2ccc(Cl)cc2)c1 (stereo not given)	-1	-1	-2	-3	.	.
SMILES	TbMetRS inhib	sPLA2-III inh	PLC-beta3 inh	PLCg1 inh	hGIII sPLA2 conf	BODIPY interf	others
CCOc1ccc2c(c1)-c1c(ssc1=S)C(C)(C)N2C(=O)c1ccco1	0	21*	4	6	36*	1	535nm interf DR=>122
O=C(c1ccc(Cl)cc1)C1CCN(c2ncnc3sccc23)CC1	.	-1	0	3	.	.
Cn1ncc(Br)c1C(=O)N1CCOCC1	0	20*	0	-3	-6	-1
CC(C)CN1C(=O)[C@]2(CC(=O)N(C)C2c2ccccc2)c2cc(-n3cc(CCc4ccccc4)nn3)ccc21 (stereo not given in full)	.	1	2	0	.	.
CCn1cc(C(=O)N2CCN(Cc3ccc(C)cc3)CC2)c(=O)c2ccc(C)nc21	.	-1	-8	-6	.	.
CN(Cc1ccccc1F)C(=O)C1CCC(CNS(=O)(=O)c2cccc3cccnc23)CC1 (stereo not given)	.	-11	-5	-2	.	.

Screens from PubChem.
